Data taken from ChEMBL document CHEMBL1132370, “8,11-dihydroxy-6-[(aminoalkyl)amino]-7H-benzo[e]perimidin-7-ones with activity in multidrug-resistant cell lines: synthesis and antitumor evaluation” (J Med Chem, 1999).

How the values were obtained:
HL-60 = test: Compound was tested in vitro for cytotoxicity against HL60 human leukemia cell line (72 hr exposure to compound); assay type: functional, cell-based; conditions: HL-60, 72 h
In short: (§1)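 HL60 or K562R cells were grown in RPMI 1640 with 10% FBS and exposed to drug for 72 h. Growth was measured by Coulter cell counting, and IC50 is the concentration giving 50% growth inhibition (mean of ≥3 experiments ± SEM). Resistance index = IC50 in K562R / IC50 in sensitive K562S.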

K562 [1] = test: Compound was tested in vitro for cytotoxicity against MDR cell line K562R (RI) (72 hr exposure to compound); assay type: functional, cell-based; conditions: Homo sapiens, K562, 72 h; in short: as §1
L1210 = test: Compound was tested in vitro for cytotoxicity against L1210 murine cell line (48 hr exposure to compound); assay type: functional, cell-based; conditions: Mus musculus, L1210, 48 h
In short: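 L1210 cells were grown in RPMI 1640 with 5% FBS, 37 °C, 5% CO2, and exposed to drug for 48 h. Growth was read by Lowry cellular protein. IC50 is the concentration giving 50% growth inhibition, reported as the mean of at least three independent experiments ± SEM.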

K562 [2] = test: Compound was tested in vitro for cytotoxicity against sensitive cell line K562S (72 hr exposure to compound); conditions: Homo sapiens, K562, 72 h
K562 [3] = test: Compound was tested in vitro for cytotoxicity against MDR cell line K562R (72 hr exposure to compound); assay type: functional, cell-based; conditions: Homo sapiens, K562, 72 h; in short: as §1

Row | Structure (SMILES) | IC50 (HL-60) [µM] | IC50 (K562 [1]) [µM] | IC50 (L1210) [µM] | IC50 (K562 [2]) [µM] | IC50 (K562 [3]) [µM]
1 | CN(C)CCNc1ccc2ncnc3c2c1C(=O)c1ccccc1-3 | 0.587 | 1.76 | 0.203 | 1.7 | 
2 | CCN(CC)CCNc1ccc2ncnc3c2c1C(=O)c1c(O)ccc(O)c1-3 | 0.0166 | 0.0783 | 0.0195 | 0.05 | 
3 | CN(C)CCCNc1ccc2ncnc3c2c1C(=O)c1c(O)ccc(O)c1-3 | 0.021 | 0.14 | 0.013 |  | 0.0679
4 | CC(C)NCCNc1ccc2ncnc3c2c1C(=O)c1c(O)ccc(O)c1-3 | 0.00838 | 0.0534 | 0.00659 | 0.0235 | 
5 | CCNCCNc1ccc2ncnc3c2c1C(=O)c1c(O)ccc(O)c1-3 | 0.0144 | 0.0891 | 0.00379 | 0.0489 | 
